Laboratory results reported in ChEMBL document CHEMBL1821702, “8,8-Dimethyldihydroberberine with improved bioavailability and oral efficacy on obese and diabetic mouse models” (Bioorg Med Chem, 2010).
The source made the active and inactive calls. No cut-off for these calls is given here.

Columns and labels:
Mus musculus [1] = assay: Antidiabetic activity in C57BLKS/J-db/db mouse assessed as decrease in fed blood glucose level at 50 mg/kg/day, po for 4 weeks; type: functional; set-up: scale not given: the % may be the effect or the level left
Mus musculus [2] = assay: Toxicity in C57BLKS/J-db/db mouse assessed as increase in subcutaneous fat at 50 mg/kg/day, po for 6 weeks; type: organism-based; set-up: route oral; conditions: in vivo, 1008 h
Summary of the method: (§1)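 db/db mice (half male, half female) were dosed by oral gavage daily for 6 weeks in 0.5% microcrystalline cellulose/1.6% lactose vehicle. Body weight and food intake were recorded daily. Mice were killed after the final dose, and liver and fat depots were weighed and expressed relative to body weight.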

Mus musculus [3] = assay: Antidiabetic activity in C57BLKS/J-db/db mouse assessed as reduction of fasting blood glucose level at 50 mg/kg/day, po for 3 weeks; type: functional; set-up: scale not given: the % may be the effect or the level left
Mus musculus [4] = assay: Antidiabetic activity in C57BLKS/J-db/db mouse assessed as decrease in fed blood glucose level at 50 mg/kg/day, po for 3 weeks; type: functional; set-up: scale not given: the % may be the effect or the level left
Mus musculus [5] = assay: Antidiabetic activity in C57BLKS/J-db/db mouse assessed as alleviation of glucose tolerance at 50 mg/kg/day, po for 3 weeks by intraperitoneal glucose tolerance test; type: functional, organism-based
Summary of the method: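 Male and female C57BLKS/J-db/db mice, randomized at 6 weeks of age by body weight and fed glucose, were gavaged once daily in vehicle (0.5% microcrystalline cellulose, 1.6% lactose). For ipGTT, D-glucose was given at 2 g/kg ip, and blood glucose was read by glucometer at 0, 15, 30, 60, 90 and 120 min.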

[6] = Stability in acidic buffer at pH 2 after 6 hrs by HPLC; type: physicochemical; conditions: acidic buffer, pH 2
Summary of the method: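 A 0.5 mg/mL solution in acetonitrile was adjusted to pH 2 with H3PO4 and analyzed over 6 h by HPLC. Conditions: C18 column at 25 °C, 58% acetonitrile in 0.05 mol/L KH2PO4/0.005 mol/L SDS, 1 mL/min, detection at 320 nm.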

[7] = Oral bioavailability in 12 hrs fasting Sprague-Dawley rat at 20 mg/kg; type: ADME, organism-based; conditions: in vivo
Mus musculus [8] = assay: Toxicity in C57BLKS/J-db/db mouse assessed as change in body weight at 50 mg/kg/day, po for 6 weeks; type: organism-based; set-up: route oral; conditions: in vivo, 1008 h; summary of the method: as §1
Mus musculus [9] = assay: Antiobese activity in C57BLKS/J-db/db mouse assessed as decrease in plasma triglyceride level at 50 mg/kg/day, po […]; type: functional
Summary of the method: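 db/db mice were gavaged once daily in 0.5% microcrystalline cellulose/1.6% lactose vehicle for 6 weeks and killed after the final dose. Plasma triglycerides were measured with a colorimetric triglyceride assay kit.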

Mus musculus [10] = assay: Toxicity in C57BLKS/J-db/db mouse assessed as reduction in liver weight at 50 mg/kg/day, po for 6 weeks; type: organism-based; set-up: route oral; scale not given: the % may be the effect or the level left; conditions: in vivo, 1008 h; summary of the method: as §1
Mus musculus [11] = assay: Toxicity in C57BLKS/J-db/db mouse assessed as change in food intake at 50 mg/kg/day, po for 6 weeks; type: organism-based; set-up: route oral; conditions: in vivo, 1008 h; summary of the method: as §1
[12] = Aqueous solubility of compound in distilled water; type: physicochemical
Summary of the method: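 Excess solid was suspended in distilled water and stirred 24 h at 25 ± 0.5 °C. The suspension was filtered, and dissolved concentration was measured by HPLC.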

Mus musculus [13] = assay: Antidiabetic activity in C57BLKS/J-db/db mouse assessed as decrease in area under curve at 50 mg/kg/day, po for 4 weeks by insulin tolerance test; type: functional; set-up: scale not given: the % may be the effect or the level left

decrease in content after 6 h at 6 h [6]: 17%
bioavailability [7]: 2.65%
solubility [12]: < 1000 µg/mL
Structure (SMILES): COc1ccc2c(c1OC)CN1CCc3cc4c(cc3C1=C2)OCO4 [DIHYDROBERBERINE]
Activity (Mus musculus [1]): 18%
Activity (Mus musculus [2]): 14%
Activity (Mus musculus [3]): 17%
Activity (Mus musculus [4]): 25%
Activity (Mus musculus [5]): inactive
Activity (Mus musculus [8]): Non-toxic
Activity (Mus musculus [9]): inactive
Activity (Mus musculus [10]): 11%
Activity (Mus musculus [11]): Non-toxic
Activity (Mus musculus [13]): 12%
